# According to ChEMBL document CHEMBL4321807, “Cyanine-Gemcitabine Conjugates as Targeted Theranostic Agents for Glioblastoma Tumor Cells” (J Med Chem, 2019):
# Calls of active or inactive are those of the source. The calls are words filed in the database; no cut-off is given here.
# Columns and labels:
# [1] = Drug localization in mitochondria of human U87 cells at 20 uM incubated for 45 mins by Mitotracker staining-based confocal fluorescence microscopy; type: ADME; settings: u-87mg atcc, 0.75 h
# Summary of the method: (§1)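 U87 cells seeded at 10 000/well in imaging chambers and left overnight. Exposed to 20 μM compound in FluoroBrite DMEM for 45 min at 37 °C, then washed with HBSS. Stained 15 min with LysoTracker (1:10 000) or MitoTracker (1:15 000), plus NucBlue nuclear stain. Imaged live by confocal microscopy at 60×, dye excited at 633 nm. Colocalization scored by Pearson's correlation coefficient.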
# [2] = Drug localization in lysosome of human U87 cells at 20 uM incubated for 45 mins by Lysotracker staining-based confocal fluorescence microscopy; type: ADME; settings: u-87mg atcc, 0.75 h; summary of the method: as §1
# U-87 MG [3] = assay: Cytotoxicity against human U87 cells assessed as reduction in cell viability incubated for 72 hrs by AlamarBlue assay; type: functional, cell-based, U-87MG ATCC
# [4] = Drug uptake in lung of Fox1nu mouse xenografted with luciferase and RFP reporter expressing human U87 cells at 10 mg/kg, iv measured after 2 hrs post drug administration by fluorescence imaging analysis; type: ADME, organism-based, U-87MG ATCC; settings: in vivo
# Summary of the method: (§2)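 Xenograft mice carried subcutaneous U87-RFP-LUC flank tumors. Each received 10 mg/kg by retro-orbital i.v. injection in vehicle (2% DMSO, 9% ethanol, 9% BSA in PBS). Whole-body NIR fluorescence (ex 745/em 840 nm, radiant efficiency) imaged on IVIS under isoflurane at set times after injection. For organ signal, tumor and organs were dissected and imaged ex vivo.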
# [5] = Drug uptake in small intestine of Fox1nu mouse xenografted with luciferase and RFP reporter expressing human U87 cells assessed as decrease in drug residual at 10 mg/kg, iv measured after 2 hrs post drug administration by fluorescence imaging analysis; type: ADME, organism-based, U-87MG ATCC; settings: in vivo; summary of the method: as §2
# [6] = Drug uptake in Fox1nu mouse xenografted with luciferase and RFP reporter expressing human U87 cells assessed as increase in fluorescence signal in tumor at 10 mg/kg, iv measured after 30 mins post drug administration by fluorescence imaging analysis; type: ADME, organism-based; settings: in vivo, 0.5 h; summary of the method: as §2
# LN-18 = assay: Cytotoxicity against human LN18 cells assessed as reduction in cell viability at 0.0001 to 10 uM incubated for 72 hrs by AlamarBlue assay; type: functional, cell-based
# Summary of the method: (§3)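 LN18 and LN229 cells in DMEM with 5% FBS; HEK293 in DMEM/F12 with 10% FBS. Seeded at 2500/well and left overnight. Compounds added in PFHM II to final 0.0001–10 μM for 72 h. Viability by AlamarBlue, fluorescence Ex/Em 560/590 nm.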
# [7] = Drug uptake in large intestine of Fox1nu mouse xenografted with luciferase and RFP reporter expressing human U87 cells at 10 mg/kg, iv measured after 2 hrs post drug administration by fluorescence imaging analysis; type: ADME, organism-based, U-87MG ATCC; settings: in vivo; summary of the method: as §2
# [8] = Drug uptake in Fox1nu mouse xenografted with luciferase and RFP reporter expressing human U87 cells assessed as increase in fluorescence signal in at retro-orbital vein at 10 mg/kg, iv measured after 30 mins post drug administration by fluorescence imaging analysis; type: ADME, organism-based; settings: in vivo, 0.5 h; summary of the method: as §2
# [9] = Drug uptake in tumor of Fox1nu mouse xenografted with luciferase and RFP reporter expressing human U87 cells at 10 mg/kg, iv measured after 2 hrs post drug administration by fluorescence imaging analysis; type: ADME, organism-based, Neoplasm, U-87MG ATCC; settings: in vivo; summary of the method: as §2
# HEK293 = assay: Cytotoxicity against human HEK293 cells assessed as reduction in cell viability at 0.0001 to 10 uM incubated for 72 hrs by AlamarBlue assay; type: cell-based; settings: hek293, 72 h; summary of the method: as §3
# [10] = Time taken for drug metabolism in mouse serum at 50 uM by HPLC analysis; type: ADME, cell-free
# Summary of the method: (§4)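 Compound at 50 μM in commercial mouse serum at 37 °C. Followed by C4 HPLC with 780 nm absorbance; the metabolite was identified by MS and by coelution with a synthesized standard. Variant conditions: protease/phosphatase inhibitor cocktail premixed at 10% in serum, or incubation at low temperature.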
# [11] = Drug metabolism in mouse serum assessed as 2-((E)-2-((E)-2-((2-Carboxyethyl)thio)-3-(2-((E)-1-(5-carboxypentyl)-3,3-dimethylindolin-2-ylidene)ethylidene)cyclohex-1-en-1-yl)vinyl)-1-(5-carboxypentyl)-3,3-dimethyl-3H-indol-1-ium chloride formation at low temperature at 50 uM by HPLC analysis; type: ADME, cell-free; summary of the method: as §4
# [12] = Drug uptake in Fox1nu mouse xenografted with luciferase and RFP reporter expressing human U87 cells assessed as increase in fluorescence signal in liver at 10 mg/kg, iv measured after 30 mins post drug administration by fluorescence imaging analysis; type: ADME, organism-based; settings: in vivo, 0.5 h; summary of the method: as §2
# [13] = Drug uptake in kidney of Fox1nu mouse xenografted with luciferase and RFP reporter expressing human U87 cells at 10 mg/kg, iv measured after 2 days post drug administration by fluorescence imaging analysis; type: ADME, organism-based, U-87MG ATCC; settings: in vivo, 48 h; summary of the method: as §2
# [14] = Drug uptake in tumor of Fox1nu mouse xenografted with luciferase and RFP reporter expressing human U87 cells at 10 mg/kg, iv measured after 2 days post drug administration by fluorescence imaging analysis; type: ADME, organism-based, Neoplasm, U-87MG ATCC; settings: in vivo, 48 h; summary of the method: as §2
# [15] = Drug uptake in Fox1nu mouse xenografted with luciferase and RFP reporter expressing human U87 cells assessed as decrease in drug residual at 10 mg/kg, iv measured […] post drug administration by fluorescence imaging analysis relative to control; type: ADME, organism-based; settings: in vivo, 48 h, in the assay text read “48 hrs” for “24 hrs”; summary of the method: as §2
# [16] = Drug uptake in kidney of Fox1nu mouse xenografted with luciferase and RFP reporter expressing human U87 cells at 10 mg/kg, iv measured after 2 hrs post drug administration by fluorescence imaging analysis; type: ADME, organism-based, U-87MG ATCC; settings: in vivo; summary of the method: as §2
# U-87 MG [17] = assay: Antitumor activity against luciferase and RFP reporter expressing human U87 cells xenografted in Fox1nu mouse assessed as decrease in tumor burden at 10 mg/kg, iv administered at day 4 and day 8 post inoculation and six injections weekly measured after 5 weeks by bioluminescence imaging analysis; type: functional, organism-based; settings: U-87MG ATCC
# [18] = Drug uptake in liver of Fox1nu mouse xenografted with luciferase and RFP reporter expressing human U87 cells at 10 mg/kg, iv measured after 2 days post drug administration by fluorescence imaging analysis; type: ADME, organism-based, U-87MG ATCC; settings: in vivo, 48 h; summary of the method: as §2
# [19] = Half life in mouse serum at 50 uM incubated for 360 mins by HPLC analysis; type: ADME, cell-free; summary of the method: as §4
# [20] = Drug metabolism in mouse serum assessed as 2-((E)-2-((E)-2-((2-Carboxyethyl)thio)-3-(2-((E)-1-(5-carboxypentyl)-3,3-dimethylindolin-2-ylidene)ethylidene)cyclohex-1-en-1-yl)vinyl)-1-(5-carboxypentyl)-3,3-dimethyl-3H-indol-1-ium chloride formation at 50 uM by HPLC analysis; type: ADME, cell-free; summary of the method: as §4
# [21] = Drug metabolism in mouse serum assessed as 2-((E)-2-((E)-2-((2-Carboxyethyl)thio)-3-(2-((E)-1-(5-carboxypentyl)-3,3-dimethylindolin-2-ylidene)ethylidene)cyclohex-1-en-1-yl)vinyl)-1-(5-carboxypentyl)-3,3-dimethyl-3H-indol-1-ium chloride formation at 50 uM in presence of protease and phosphatase by HPLC analysis; type: ADME, cell-free; summary of the method: as §4
# [22] = Drug uptake in Fox1nu mouse xenografted with luciferase and RFP reporter expressing human U87 cells assessed as decrease in drug residual at 10 mg/kg, iv measured at 144 hrs post drug administration by fluorescence imaging analysis relative to control; type: ADME, organism-based; settings: in vivo; summary of the method: as §2
# [23] = Half life of compound in human U87 tumor homogenate at 50 uM measured upto 72 hrs by HPLC analysis; type: ADME, U-87MG ATCC
# Summary of the method: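 Tumor homogenate prepared from U87 xenograft tissue in RIPA buffer (on ice), clarified by centrifugation and 0.2 μm filtration. Compound at 50 μM incubated at 37 °C for up to 72 h. Samples run on analytical C4 HPLC (5–90% MeCN gradient, 0.1% TFA) with 780 nm absorbance. Peak area normalized over time.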
# [24] = Toxicity in […] mouse xenografted with luciferase and RFP reporter expressing human U87 cells assessed as effect on body weight at 10 mg/kg, iv administered at day 4 and day 8 post inoculation and six injections weekly measured after 5 weeks; type: organism-based; settings: in vivo, 840 h
# LN-229 = assay: Cytotoxicity against human LN229 cells assessed as reduction in cell viability at 0.0001 to 10 uM incubated for 72 hrs by AlamarBlue assay; type: functional, cell-based; summary of the method: as §3
# [25] = Drug uptake in liver of Fox1nu mouse xenografted with luciferase and RFP reporter expressing human U87 cells at 10 mg/kg, iv measured after 2 hrs post drug administration by fluorescence imaging analysis; type: ADME, organism-based, U-87MG ATCC; settings: in vivo; summary of the method: as §2
# U-87 MG [26] = assay: Cytotoxicity against human U87 cells assessed as reduction in cell viability at 0.001 to 10 uM incubated for 72 hrs by AlamarBlue assay; type: functional, cell-based; settings: U-87MG ATCC
# Summary of the method: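 U87 cells, grown in DMEM/F12 with 10% FBS, seeded at 5000/well and left overnight. Compounds added in protein-free hybridoma medium (PFHM II) to final 0.001–10 μM and incubated 72 h at 37 °C. Viability read by AlamarBlue, 2 h, fluorescence Ex/Em 560/590 nm. IC50 taken relative to the lowest concentration beyond which no further cell death occurs.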
# U-87 MG [27] = assay: Antitumor activity against luciferase and RFP reporter expressing human U87 cells xenografted in Fox1nu mouse assessed as decrease in tumor size at 10 mg/kg, iv administered at day 4 and day 8 post inoculation and six injections weekly measured after 5 weeks by bioluminescence imaging analysis; type: functional, organism-based; settings: U-87MG ATCC
smiles,measurement,setting,value
CCCN1/C(=C/C=C2\CCCC(/C=C/C3=[N+](CCC)c4ccccc4C3(C)C)=C2SCCC(=O)Nc2ccn([C@@H]3O[C@H](CO)[C@@H](O)C3(F)F)c(=O)n2)C(C)(C)c2ccccc21.[Cl-],Drug uptake,[1],Active
same,Drug uptake,[2],Active
CCCN1/C(=C/C=C2\CCCC(/C=C/C3=[N+](CCC)c4ccccc4C3(C)C)=C2SCCC(=O)Nc2ccn([C@H]3C[C@H](O)[C@@H](CO)O3)c(=O)n2)C(C)(C)c2ccccc21,IC50,U-87 MG [3],3400 nM
CC1(C)C(/C=C/C2=C(SCCC(=O)Nc3ccn([C@@H]4O[C@H](CO)[C@@H](O)C4(F)F)c(=O)n3)C(=C/C=C3/N(CCCCCC(=O)O)c4ccccc4C3(C)C)/CCC2)=[N+](CCCCCC(=O)O)c2ccccc21.[Cl-],Drug uptake,[4],Active
same,Drug uptake,[5],Active
same,Drug uptake,[6],Active
same,IC50,U-87 MG [3],20.9 nM
same,Activity,LN-18,Active
same,Drug uptake,[7],Active
same,Drug uptake,[8],Active
same,Drug uptake,[9],Active
same,Activity,HEK293,Toxic
same,Time,[10],3 h
same,Drug metabolism,[11],Metabolite_Notdetected
same,Drug uptake,[12],Active
same,Drug uptake,[13],Active
same,Drug uptake,[14],Active
same,fold change (FC),[15],10
same,Drug uptake,[16],Active
same,Activity,U-87 MG [17],Active
same,Drug uptake,[18],Active
same,half-life at 50 µM,[19],1 h
same,Drug uptake,[1],Active
same,Drug metabolism,[20],Metabolite_Detected
same,Drug metabolism,[21],Metabolite_Notdetected
same,fold change (FC),[22],100
same,half-life at 50 µM,[23],60 h
same,Activity,[24],Non-Toxic
same,Activity,LN-229,Active
same,Drug uptake,[2],Active
same,Drug uptake,[25],Active
O=C(CCS)Nc1ccn([C@@H]2O[C@H](CO)[C@@H](O)C2(F)F)c(=O)n1,IC50,U-87 MG [3],11 nM
CC1(C)C(/C=C/C2=C(SCCC(=O)Nc3ccn([C@H]4C[C@H](O)[C@@H](CO)O4)c(=O)n3)C(=C/C=C3/N(CCCCCC(=O)O)c4ccccc4C3(C)C)/CCC2)=[N+](CCCCCC(=O)O)c2ccccc21,Activity,U-87 MG [26],Active
Nc1ccn([C@@H]2O[C@H](CO)[C@@H](O)C2(F)F)c(=O)n1 [GEMCITABINE],IC50,U-87 MG [3],8.2 nM
same,Activity,U-87 MG [27],inactive
same,Activity,U-87 MG [17],Active
same,Activity,[24],Non-Toxic
